Screens (PubChem BioAssay)
PLCb3 inh – human PLC-beta3 inhibitors, primary screen, biochemical, fluorescence | 1-phosphatidylinositol 4,5-bisphosphate phosphodiesterase beta-3 (Homo sapiens), Q01970 | 370,000 compounds, 0.18% hits | Purified PLC-beta3, fluorogenic substrate | inhibition, % at 12.2 µM; in the data active = inhibition above about 11%
Rpn11 block – Rpn11 (PSMD14) deubiquitinase inhibitors, primary screen, biochemical, fluorescence polarization, uHTS. human 26S proteasome, Ub4-pepOG fluorescence polarization; 20S core pre-blocked with epoxomicin. 360,000 compounds, 0.59% hits. AID 588493, 2011. inhibition, % at 20 µM;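 active = inhibition at 20 µM, scaled to each plate's controls, above about 33%, limit read from the data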
Target sequence (O00487 whole entry, looked up): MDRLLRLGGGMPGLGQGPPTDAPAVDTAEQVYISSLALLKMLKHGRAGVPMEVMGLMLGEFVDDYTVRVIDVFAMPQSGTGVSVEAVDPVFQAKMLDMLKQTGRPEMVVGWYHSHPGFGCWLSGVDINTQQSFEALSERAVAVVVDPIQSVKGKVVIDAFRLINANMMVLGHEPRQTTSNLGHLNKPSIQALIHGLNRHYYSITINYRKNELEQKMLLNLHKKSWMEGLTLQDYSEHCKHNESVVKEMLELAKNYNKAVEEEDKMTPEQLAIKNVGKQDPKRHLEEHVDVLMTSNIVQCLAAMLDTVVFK
UCH37 inh – inhibitors of human UCH37 deubiquitinase, primary screen, biochemical, Ub-AMC cleavage, fluorescence; purified proteasome/UCH37; 330,000 compounds, 0.33% hits; inhibition, % (no concentration beside the values); Ubiquitin carboxyl-terminal hydrolase isozyme L5 (Homo sapiens), Q9Y5K5;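 active = mean inhibition over replicate wells above about 20%, limit read from the data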
Target sequence (Q9Y5K5 whole entry, looked up): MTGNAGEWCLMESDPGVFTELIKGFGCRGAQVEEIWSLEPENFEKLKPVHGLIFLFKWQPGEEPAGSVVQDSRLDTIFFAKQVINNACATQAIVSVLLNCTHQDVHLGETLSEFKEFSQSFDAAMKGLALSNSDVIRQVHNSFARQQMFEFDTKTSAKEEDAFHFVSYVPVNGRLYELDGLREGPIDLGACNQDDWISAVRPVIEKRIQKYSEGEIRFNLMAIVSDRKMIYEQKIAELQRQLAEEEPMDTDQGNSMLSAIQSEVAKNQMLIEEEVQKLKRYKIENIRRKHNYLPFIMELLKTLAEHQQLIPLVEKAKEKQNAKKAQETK
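Test system – human UCH37 enzyme supplied as purified proteasome complex · Incubation – 30 min preincubation with enzyme, 25 min cleavage at room temperature · Detection – AMC fluorescence from Ub-AMC cleavage, excitation 355 nm, emission 460 nm · Benchmarks – no-proteasome wells (full inhibition) and compound-free wells (no inhibition)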
PLCg1 inh – PLC-gamma1 enzyme inhibitors, primary screen, biochemical, fluorescence, purified enzyme; fluorogenic substrate; inhibition, % at 12.2 µM; 370,000 compounds, 0.84% hits; AID 720700, 2013; in the data active = inhibition above about 9.5%
Numbers stand for hits; 0 = inactive; - = no result shown. Rows were chosen to be rich in hits. Some 1.7% of all compounds tested hit in one or more screens of this group.

SMILES	PLCb3 inh	Rpn11 block	UCH37 inh	PLCg1 inh
COc1ccc([C@H]2CC(=O)C=C(c3ccc(OC(F)(F)F)cc3)C2)cc1	0	0	0	0
CCOC(=O)c1cc2occc2n1Cc1ccc(F)cc1	0	0	0	0
O=C(NN=Cc1coc2ccccc2c1=O)c1cc2ccccc2o1	-	-	0	-
CCOc1ccc(OCC)c(NC(=O)C2CCN(c3nn4c(=O)cc(C)nc4s3)CC2)c1	-	0	23.2	-
O=C(Cc1ccccc1)NN=Cc1cc2c(cc1Cl)OCO2	-	-	0	-
CCCCc1nn2c(N)c(/C=C3\C=Nc4ccccc43)c(=O)nc2s1	0	0	0	0
O=C1N[C@H](Cc2ccccc2)COC(=O)[C@@H](Cc2ccc(F)cc2)CC/C=C/C[C@H]1CC(=O)N(CCO)Cc1ccccc1	0	0	22	0
O=C1SC(SCc2ccccc2)=N/C1=C\c1ccco1	0	0	0	0
COc1ccccc1Nc1cc2cc(Br)ccc2c(=O)[nH]1	0	0	21	0
c1coc(-c2nnc(-c3ccco3)nn2)c1	0	0	32	0
CC(=O)c1ccc(-c2ccc(/C=C(/Sc3n[nH]c(C)n3)C(=O)O)o2)cc1	0	-	21	0
O=C(NN=Cc1c[nH]c2ccc(Br)cc12)c1ccn(Cc2ccc(Cl)cc2Cl)n1	-	-	0	-
CCOc1cc(N2CCOCC2)c(OCC)cc1NC(=O)CN1CCc2ccccc2C1	10.7	0	0	0
COc1cc(/C=N/N2C(=O)CSC2=S)ccc1O	0	49.0	-	0
COC(=O)[C@@H]1C[C@@H](c2ccccc2)[C@H](C)C1(C)C	0	0	0	9.7
O=C(CCc1ccc(S(=O)(=O)NC2CCCCC2)cc1)N(Cc1ccccc1)Cc1ccccc1	0	0	32.6	0
C=CCOc1ccc(/C=C2\C(=N)N3N=C(S(=O)(=O)CC)SC3=NC2=O)cc1OC	0	0	21.4	0
CC(=NNC(=O)c1cc(-c2ccc(Cl)s2)[nH]n1)c1ccncc1	-	-	0	-
Cc1ccc([N+](=O)[O-])cc1N(CC(=O)Nc1ccc(S(=O)(=O)Nc2cccc(C(F)(F)F)c2)cc1)S(C)(=O)=O	0	0	0	9.9
Fc1cccc2sc(Nc3nnc(-c4ccccc4)o3)nc12	0	0	0	0
COc1cc(CO)cc(-c2cc(CO)cc(OC)c2OC)c1OC	0	0	26	0
Cc1cccc(C=NNC(=O)c2cc3c(s2)-c2ccccc2CC3)c1	-	-	0	-
Cc1cc(=O)n2nc(N3CCC(C(=O)N4CCN(Cc5ccccc5)CC4)CC3)sc2n1	0	0	23.6	0
COc1cccc(/C=C2\SC(=S)N(CCCC(=O)Nc3cccc(C(=O)O)c3)C2=O)c1	-	0	-	-
COc1ccc(C(=O)N2CCCC2)cc1S(=O)(=O)N1CCOCC1	0	0	0	0
SMILES	PLCb3 inh	Rpn11 block	UCH37 inh	PLCg1 inh
CC(=O)Nc1ccc(OCCC[n+]2ccccc2)cc1	0	0	0	0
Nc1cc(N)cc(-c2nc3ccccc3o2)c1	0	0	0	0
Nc1ccc(Br)c2cccnc12	0	0	25	0
CCC(C)[C@H](NC(=O)NCCC1=CCCCC1)C(=O)OC (stereo partly drawn)	0	0	25.0	0
O=[N+]([O-])c1ccc(-c2ccc(C=NNc3nc(NCc4ccccc4)nc(N4CCOCC4)n3)o2)cc1	-	-	0	-
COc1cc(CO)cc(Br)c1OCC(=O)O	0	0	0	0
Cn1cc(C(=O)c2ccc(Cl)cc2Cl)cc1C(=O)N/N=C(\N)COc1ccc(Cl)cc1Cl	0	0	-	11.9
COc1ccc(C=NNC(=O)c2[nH]nc3c2CCc2ccccc2-3)cc1OC	-	-	0	-
COC(=O)[C@H]1C[C@@H](c2ccccc2)[C@H](C)C1(C)C	0	0	0	0
CC(/C=C/c1ccccc1)=NO	-	-	0	-
CC1C=CC=CC=CC=CC=CC=CC=CC(OC2OC(C)C(O)C(N)C2O)CC2OC(O)(CC(O)CC(O)C(O)CCC(O)CC(O)CC(=O)OC(C)C(C)C1O)CC(O)C2C(=O)O (stereo not drawn)	-	43.5	-	-
O=C(CN1C(=O)NC2(CCCCC2)C1=O)Nc1ccc2c(c1)OCCCO2	0	0	0	9.6
O=C(NN=C1CC2CC=CC12)c1ccc(O)cc1 (stereo not drawn)	-	-	0	-
CCOC(=O)/C(C#N)=C1/C=CN(C)C(C)=N1	0	0	20.9	0
Cc1ccc(-c2ccc(S(=O)(=O)N3CCCC3)cc2)cc1	0	0	0	0
Cc1ccc([N+](=O)[O-])cc1-c1ccc(C=Nn2nnnc2N)o1	-	-	0	-
CCOc1cc(/C=C2\NC(=O)NC2=O)cc([N+](=O)[O-])c1O	0	0	21.0	0
COc1cc2nc(C(C)(C)C)oc(=O)c2cc1OC	0	0	0	0
CC1=NC(=O)C(N=Nc2ccccc2)N1c1ccccc1 (stereo not drawn)	0	0	0	0
CS(=O)(=O)n1nc(-c2ccc(Cl)cc2)nc1N	0	0	0	0
CCC(=O)n1nc(-c2ccccc2)nc1N	0	0	22.5	0
Cc1nc(Nc2ccc(S(N)(=O)=O)cc2)sc1C(=O)Nc1ccccc1	0	0	21	0
O=C(COC(=O)CNC(=O)c1ccc(Cl)c([N+](=O)[O-])c1)NNC(=O)c1cccs1	0	0	0	0
Cc1cc[n+](-c2[nH]c(=O)sc2C=NNC([S-])=Nc2ccccc2)cc1	-	-	23	-
CCN(CC)c1nc(N)c2c(N)nc3c(c2c1C#N)CC(c1ccccc1)O3 (stereo not drawn)	0	0	0	0
SMILES	PLCb3 inh	Rpn11 block	UCH37 inh	PLCg1 inh
COc1ccc(CN=Cc2c(O)[nH]c3ccccc23)cc1	0	0	0	10.0
CNC(=O)CSc1nnnn1-c1cc(C)ccc1C	0	0	0	0
S=c1[nH]nc(C2CCCCC2)n1N=Cc1cccs1	-	-	0	-
Cc1oc2ccc(OC(C(=O)O)c3ccccc3)cc2c1C(=O)O (stereo not drawn)	0	0	0	9.9
O=C(COC(=O)CNC(=O)c1ccccc1F)NC1CC1	0	0	0	0
CC(=NNC(=O)CSCc1ccc(Cl)cc1)c1ccc(NC(=O)c2ccccc2)cc1	-	-	0	-
CCN1/C(=C/c2ccc3cc(C)ccc3[n+]2CC)Sc2cc(C)ccc21	0	-	0	0
Cc1ccc(/C=C/C2=NN(C)C(=O)CC2)cc1	0	0	21	0
Cc1ccc(C(=O)NN=Cc2ccc(S(=O)(=O)O)o2)c(Cl)c1	-	-	0	-
Clc1cccc(C2=NOC(c3nnc(-c4ccccc4)o3)C2)c1 (stereo not drawn)	0	0	0	0
O=C(O)CN1C(=O)/C(=C\c2cc(Br)ccc2OCc2ccc([N+](=O)[O-])cc2)SC1=S	0	0	20	0
COc1ccc(OCc2cc(C(=O)NC3CCOCC3)no2)c2ccccc12	0	0	24.3	0
CCOc1cc(N2CCOCC2)c(OCC)cc1NC(=O)CSc1ccccc1C(=O)O	0	0	0	0
C[C@@H]1CCC(=O)N(C[C@@H](C)CSc2ccccc2)CC1	0	0	0	10.9
Cc1cc[n+](-c2[nH]c(=O)sc2C=NNC([S-])=Nc2ccccc2)cc1C	-	-	0	-
